Experimental findings from ChEMBL document CHEMBL4725388, “Characterization of Aminobenzylphenols as Protein Disulfide Isomerase Inhibitors in Glioblastoma Cell Lines” (J Med Chem, 2020) are described below.

For assay [1], the target named is Protein disulfide-isomerase (Homo sapiens, UniProt P07237). Put plainly: Inhibition of recombinant human wild-type N-terminal His-tagged PDIA1 expressed in Escherichia coli strain BL21(DE3) using bovine insulin as substrate preincubated for 1 hr followed by substrate addition. A digest of the protocol: (§1)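 IC50 from dose-response curves; PDI reductase assay for enzyme, MTT in U-87 MG cells for cytotoxicity; mean ± SD of at least three independent experiments.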
Chain of Protein disulfide-isomerase (P07237 whole entry): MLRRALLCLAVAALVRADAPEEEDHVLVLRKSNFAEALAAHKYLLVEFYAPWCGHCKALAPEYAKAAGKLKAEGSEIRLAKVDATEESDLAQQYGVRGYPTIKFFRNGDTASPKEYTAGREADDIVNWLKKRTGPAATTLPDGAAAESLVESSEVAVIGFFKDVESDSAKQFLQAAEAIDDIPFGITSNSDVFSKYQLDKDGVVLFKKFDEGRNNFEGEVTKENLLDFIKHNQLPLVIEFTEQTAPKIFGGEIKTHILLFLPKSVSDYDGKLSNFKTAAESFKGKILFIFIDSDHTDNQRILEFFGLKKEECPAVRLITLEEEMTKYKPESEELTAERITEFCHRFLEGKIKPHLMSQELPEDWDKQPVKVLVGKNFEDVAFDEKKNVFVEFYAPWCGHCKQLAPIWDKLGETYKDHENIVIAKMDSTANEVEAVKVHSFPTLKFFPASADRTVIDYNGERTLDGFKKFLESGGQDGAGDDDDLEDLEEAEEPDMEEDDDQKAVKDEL

For the next assay, the system named is U-87 MG. In words: Cytotoxicity against human U-87 MG cells assessed as growth inhibition measured after 72 hrs by MTT assay. The class given is functional, cell-based, U-87MG ATCC. A digest of the protocol:
as §1
A general note: Formazan colour is commonly taken as a measure of viable cells.

pIC50: −log10 of the molar value. A value given as a limit tells only on which side of the number the result lay.

The pIC50 is the IC50 on a negative log10 scale, so that one unit is a factor of ten. Consider `Cc1ccnc(NC(c2cc(C)ccc2C)c2ccc3cccnc3c2O)c1` (centres undefined), for which the results for the negative logarithm of the IC50 (pIC50) (in assay [1]; in the assay on U-87 MG) were below 4.40 and below 5.00, respectively.

`Oc1c(C(c2ccc(F)cc2)N2CCCCC2)ccc2c1CCC2` (centres undefined): the negative-log IC50 (pIC50) in assay [1] is below 5.00.

`Cc1cc(C)c(C(Nc2ccccn2)c2ccc3cccnc3c2O)c(C)c1` (centres undefined): the values for the pIC50 (in assay [1]; with U-87 MG) were 6.72 and 5.00, respectively.

`Cc1ccnc(NC(c2ccc([N+](=O)[O-])cc2)c2ccc3cccnc3c2O)c1` (centres undefined): the values for the pIC50 (in assay [1]; with U-87 MG) were 6.28 and 5.47, respectively.

In the case of `Oc1c(C(c2ccc3c(c2)CCC3)N2CCCCC2)ccc2ccoc12` (centres undefined), the negative logarithm of the IC50 (pIC50) in assay [1] was 6.39.

Turning to `COc1ccc(C(c2cc3c(cc2O)OCO3)N2CCCCC2)c(OC)c1` (centres undefined), the figures for the pIC50 (in assay [1]; with U-87 MG) were 5.59 and below 4.52, respectively.

As to `Oc1ccc2[nH]ncc2c1C(c1ccc(-c2nccs2)cc1)N1CCCCC1` (centres undefined), the negative logarithm of the IC50 (pIC50) in assay [1] was 6.47.

As to `COc1cc(C(c2cc3c(cc2O)OCO3)N2CCCCC2)cc(OC)c1OC` (centres undefined), the pIC50 is 6.15 in assay [1] and below 5.00 with U-87 MG.

Turning to `Oc1c(C(Nc2ccccn2)c2c(Cl)cccc2Cl)ccc2cccnc12` (centres undefined), the pIC50 in assay [1] is 5.72; with U-87 MG, 5.16.

In the case of `COc1cccc(C(Nc2ncccn2)c2cc3c(cc2O)OCO3)c1O` (centres undefined), the negative logarithm of the IC50 (pIC50) in assay [1] was 5.04; in the assay on U-87 MG, below 5.00.

`Cc1ccnc(NC(c2ccc(F)cc2)c2ccc3cccnc3c2O)c1` (centres undefined): the pIC50 in assay [1] was 6.85; in the assay with U-87 MG, below 5.00.

With `Oc1cc2c(cc1C(Nc1ccccn1)c1ccc3c(c1)OCO3)OCO2` (centres undefined), the pIC50 in assay [1] is 7.14; with U-87 MG it was below 5.00.

With `Cc1ccnc(NC(c2ccccc2F)c2ccc3cccnc3c2O)c1` (centres undefined), the negative-log IC50 (pIC50) in assay [1] is 6.06; in the assay on U-87 MG it was 4.88.

`O=[N+]([O-])c1ccc(C(c2c(O)ccc3[nH]ncc23)N2CCCCC2)cc1` (centres undefined): in assay [1], the pIC50 was 6.28.

Turning to `Cc1ccnc(NC(c2cccc(F)c2)c2ccc3cccnc3c2O)c1` (centres undefined), the negative logarithm of the IC50 (pIC50) in assay [1] was 6.46; with U-87 MG, 5.04.

Consider `Oc1cc2c(cc1C(c1ccc3c(c1)OCO3)N1CCCC1)OCO2` (centres undefined), for which the negative-log IC50 (pIC50) is 7.64 in assay [1] and below 4.52 with U-87 MG.

Regarding `Oc1c(C(Nc2ccccn2)c2ccccc2Cl)ccc2cccnc12` (centres undefined), the pIC50 in assay [1] was 6.30; in the assay on U-87 MG, 5.03.

Consider `Cc1ccc(C)c(C(Nc2ccccn2)c2ccc3cccnc3c2O)c1` (centres undefined), for which the figures for the pIC50 (in assay [1]; in the assay on U-87 MG) were 6.14 and 4.86, respectively.

Consider `COc1cc(C(Nc2ncccn2)c2cc3c(cc2O)OCO3)cc(OC)c1O` (centres undefined), for which the values for the pIC50 (in assay [1]; with U-87 MG) were 5.66 and below 5.00, respectively.

For the compound `COc1ccc(C(c2cc3c(cc2O)OCO3)n2ccnc2)cc1` (centres undefined), the negative-log IC50 (pIC50) is 6.21 in assay [1] and below 5.00 in the assay on U-87 MG.

For the compound `Cc1ccnc(NC(c2ccccc2C)c2ccc3cccnc3c2O)c1` (centres undefined), the negative logarithm of the IC50 (pIC50) in assay [1] is below 4.40; in the assay on U-87 MG, below 5.00.

Consider `Oc1c(C(c2ccc(F)cc2)N2CCCCC2)ccc2nccnc12` (centres undefined), for which the pIC50 in assay [1] was 6.18.

Take `COc1ccc(C(c2cc3c(cc2O)OCO3)N2CCCC2)c(OC)c1` (centres undefined): the negative logarithm of the IC50 (pIC50) was 6.44 in assay [1] and below 4.52 in the assay with U-87 MG.

As to `Oc1c(C(c2ccc(F)cc2)N2CCCCC2)ccc2scnc12` (centres undefined), the pIC50 in assay [1] was 6.24.

With `Oc1cccc(C(Nc2ccccn2)c2ccc3cccnc3c2O)c1Cl` (centres undefined), the negative logarithm of the IC50 (pIC50) in assay [1] was 6.43; with U-87 MG, below 5.00.

As for `COc1cccc(C(c2cc3c(cc2O)OCO3)N2CCCC2)c1O` (centres undefined), the pIC50 is 5.78 in assay [1] and below 5.00 in the assay with U-87 MG.

As to `COc1ccc(C(c2cc3c(cc2O)OCO3)N2CCCCC2)cc1` (centres undefined), the pIC50 is 6.06 in assay [1] and 4.55 in the assay on U-87 MG.

With `Cc1ccnc(NC(c2ccc3cccnc3c2O)c2c(Cl)cccc2Cl)c1` (centres undefined), the negative-log IC50 (pIC50) in assay [1] is below 4.40; in the assay with U-87 MG, 5.14.

`CNC(=O)NC(c1ccc(F)cc1)c1cc2c(cc1O)OCO2` (centres undefined): the pIC50 in assay [1] was below 4.52; in the assay on U-87 MG, below 5.00.

As to `COc1ccccc1C(c1cc2c(cc1O)OCO2)N1CCOCC1` (centres undefined), the figures for the pIC50 (in assay [1]; in the assay with U-87 MG) were 6.48 and 4.56, respectively.

As to `CCOC(=O)c1ccccc1NC(c1ccccc1)c1ccc2cccnc2c1O` (centres undefined), the negative logarithm of the IC50 (pIC50) in assay [1] was above 6.70; in the assay on U-87 MG it was below 5.00.

With `COc1cccc(C(Nc2ccccn2)c2ccc3cccnc3c2O)c1` (centres undefined), the negative logarithm of the IC50 (pIC50) in assay [1] was 5.54; with U-87 MG, 4.92.

Consider `Cc1ccnc(NC(c2ccc(OCc3ccccc3)cc2)c2ccc3cccnc3c2O)c1` (centres undefined), for which the pIC50 was 6.21 in assay [1] and 5.03 in the assay on U-87 MG.

`COc1cc(C(c2cc3c(cc2O)OCO3)N2CCOCC2)ccc1O` (centres undefined): the pIC50 is 6.64 in assay [1] and 4.57 in the assay on U-87 MG.

Regarding `Oc1cc2c(cc1C(c1ccc(F)cc1)N1CCCCC1)NCC2` (centres undefined), the pIC50 in assay [1] is 5.15.

On to `Oc1cc2c(cc1C(c1ccc(F)cc1)N1CCCC1)OCO2` (centres undefined), for which the negative logarithm of the IC50 (pIC50) in assay [1] was above 6.70; with U-87 MG, below 4.52.

As for `Oc1ccccc1C(c1cc2c(cc1O)OCO2)N1CCOCC1` (centres undefined), the negative logarithm of the IC50 (pIC50) is 6.47 in assay [1] and below 4.52 in the assay with U-87 MG.

Take `CNC(=O)NC(c1cc(OC)c(OC)c(OC)c1)c1cc2c(cc1O)OCO2` (centres undefined): the pIC50 is below 4.40 in assay [1] and below 5.00 in the assay with U-87 MG.

Consider `COc1cc(OC)c(C(c2cc3c(cc2O)OCO3)N2CCOCC2)c(OC)c1` (centres undefined), for which the pIC50 in assay [1] was 6.01; in the assay on U-87 MG, 4.87.

On to `Oc1ccc2scnc2c1C(c1ccc(F)cc1)N1CCCCC1` (centres undefined), for which the pIC50 in assay [1] was below 4.00.

In the case of `Oc1c(C(c2ccc3c(c2)OC(F)(F)O3)N2CCCCC2)ccc2ccoc12` (centres undefined), the pIC50 in assay [1] was above 6.70.

Consider `CN(C)c1cccc(C(c2ccc(F)cc2)N2CCCCC2)c1O` (centres undefined), for which the pIC50 in assay [1] was below 4.52.

With `Oc1ccc2[nH]ccc2c1C(c1ccc(F)cc1)N1CCCCC1` (centres undefined), the negative logarithm of the IC50 (pIC50) in assay [1] is 5.74.

On to `Oc1c(C(c2ccc(F)cc2)N2CCCCC2)ccc2ccoc12` (centres undefined), for which the negative logarithm of the IC50 (pIC50) in assay [1] was 6.25.

Consider `Oc1ccc2ncccc2c1C(c1ccc(F)cc1)N1CCCCC1` (centres undefined), for which the negative logarithm of the IC50 (pIC50) in assay [1] was below 4.52.

`Oc1ccc2nccnc2c1C(c1ccc(F)cc1)N1CCCCC1` (centres undefined): in assay [1], the pIC50 was below 4.00.

Turning to `CC(=O)c1cc2ccc(C(c3ccc(F)cc3)N3CCCCC3)c(O)c2o1` (centres undefined), in assay [1], the pIC50 is 5.91.

As for `Oc1c(C(c2ccc(F)cc2)N2CCCCC2)ccc2c1OCO2` (centres undefined), in assay [1], the negative-log IC50 (pIC50) was 5.55.

Take `Oc1c(C(c2ccc(F)cc2)N2CCCCC2)ccc2c1OCCO2` (centres undefined): in assay [1], the negative-log IC50 (pIC50) was 6.54.

As to `Oc1ccc2ccncc2c1C(c1ccc(F)cc1)N1CCCCC1` (centres undefined), the pIC50 in assay [1] was 4.99.

Turning to `Oc1c(C(c2ccc(F)cc2)N2CCCCC2)ccc2cncnc12` (centres undefined), in assay [1], the negative-log IC50 (pIC50) was 5.31.

As for `Oc1c(C(c2ccc(F)cc2)N2CCCCC2)ccc2cnccc12` (centres undefined), the pIC50 in assay [1] was 6.21.

Turning to `Oc1ccc2[nH]ncc2c1C(c1ccc(-n2cccc2)cc1)N1CCCCC1` (centres undefined), the negative-log IC50 (pIC50) in assay [1] was 6.54.

Regarding `COc1cccc(C(c2cc3c(cc2O)OC(F)(F)O3)N2CCOCC2)c1OC` (centres undefined), the pIC50 in assay [1] is 6.29.

Turning to `Oc1c(C(c2ccc(C(F)(F)F)cc2)N2CCCCC2)ccc2ccoc12` (centres undefined), the pIC50 in assay [1] was 6.52.

Regarding `Oc1cc2c(cc1C(c1ccc(F)cc1)N1CCCCC1)CCCC2` (centres undefined), the pIC50 in assay [1] was below 4.00.

Take `Oc1ccc2[nH]ncc2c1C(c1ccc(-c2cncnc2)cc1)N1CCCCC1` (centres undefined): in assay [1], the negative logarithm of the IC50 (pIC50) was 6.08.

For the compound `Oc1cc(F)ccc1C(c1ccc2ccoc2c1O)N1CCCCC1` (centres undefined), in assay [1], the pIC50 was 5.97.

As to `Oc1ccc2[nH]ncc2c1C(c1ccc(C(F)(F)F)cc1)N1CCCCC1` (centres undefined), in assay [1], the pIC50 was 6.15.

Turning to `Oc1ccc2[nH]ncc2c1C(c1ccc(F)cc1)N1CCCCC1` (centres undefined), the pIC50 in assay [1] was 6.46.

As to `Oc1ccc2cnccc2c1C(c1ccc(F)cc1)N1CCCCC1` (centres undefined), in assay [1], the pIC50 is below 4.00.

Take `Oc1cc2c(cc1C(c1ccc(F)cc1)N1CCCCC1)OCCO2` (centres undefined): the pIC50 in assay [1] was 6.17.
